# Assay results reported in ChEMBL document CHEMBL1140069, “In vitro antifungal activity of polyfunctionalized 2-(hetero)arylquinolines prepared through imino Diels-Alder reactions” (2008).
# Legend:
# Format in all cases: functional
# [1] = system: Aspergillus flavus; experiment: Antifungal activity against Aspergillus flavus ATCC 9170 after 48 hrs by broth microdilution technique; conditions: ATCC 9170, 48 h
# Outline: (§1)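 CLSI broth microdilution: M-27 A2 for yeasts and M-38 A for filamentous fungi. Medium is RPMI-1640 buffered to pH 7.0 with MOPS. Compound is diluted twofold from 250 to 0.98, final DMSO ≤2%. Inoculum is 1–5 × 10³ CFU/mL. Plates are incubated at 35 °C in a moist, dark chamber and read visually at 48 h. MIC100 is the lowest concentration giving total growth inhibition versus drug-free control.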
# [2] = system: Aspergillus niger; experiment: Antifungal activity against Aspergillus niger ATCC 9029 after 48 hrs by broth microdilution technique; conditions: ATCC 9029, 48 h; outline: as §1
# [3] = system: Candida albicans; experiment: Antimicrobial activity against Candida albicans C126 isolate at 50 ug/ml after 24 hrs
# Outline: (§2)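 Growth-inhibition microplate test. Strains are grown on Sabouraud-chloramphenicol agar for 48 h at 30 °C, and inoculum is added to RPMI-1640 containing compound at a final 100–6.25, with DMSO ≤2%. Each strain has a growth control (same DMSO, no compound) and a sterility control.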
# [4] = system: Candida albicans; experiment: Antimicrobial activity against Candida albicans C126 isolate at 6.25 ug/ml after 24 hrs; outline: as §2
# [5] = system: Candida albicans; experiment: Antimicrobial activity against Candida albicans C127 isolate at 100 ug/ml after 24 hrs; conditions: C127, 24 h; outline: as §2
# [6] = system: Candida albicans; experiment: Antimicrobial activity against Candida albicans C127 isolate at 6.25 ug/ml after 24 hrs; conditions: C127, 24 h; outline: as §2
# [7] = system: Candida albicans; experiment: Antimicrobial activity against Candida albicans C128 isolate at 50 ug/ml after 24 hrs; outline: as §2
# [8] = system: Candida albicans; experiment: Antimicrobial activity against Candida albicans C128 isolate at 6.25 ug/ml after 24 hrs; outline: as §2
# [9] = system: Cryptococcus neoformans; experiment: Antimicrobial activity against Cryptococcus neoformans IM 972724 isolate at 6.25 ug/ml after 48 hrs
# Outline: (§3)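 Clinical Cryptococcus isolates kept on Sabouraud-dextrose agar slopes; inoculum 1–5 × 10³ CFU/mL. Quinoline DMSO stocks were diluted in RPMI-1640 to final 100–6.25 µg/mL, with DMSO ≤2%. An equal volume of inoculum was added (200 µL per well). Run in triplicate.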
# [10] = system: Candida albicans; experiment: Antimicrobial activity against Candida albicans C130 isolate at 100 ug/ml after 24 hrs; outline: as §2
# [11] = system: Candida albicans; experiment: Antimicrobial activity against Candida albicans C130 isolate at 50 ug/ml after 24 hrs; outline: as §2
# [12] = system: Candida albicans; experiment: Antimicrobial activity against Candida albicans C130 isolate at 12.5 ug/ml after 24 hrs; outline: as §2
# [13] = system: Nakaseomyces glabratus; experiment: Antimicrobial activity against Candida glabrata C115 isolate at 100 ug/ml after 24 hrs; outline: as §2
# [14] = system: Nakaseomyces glabratus; experiment: Antimicrobial activity against Candida glabrata C115 isolate at 50 ug/ml after 24 hrs
# Outline: (§4)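 Percent growth inhibition in 96-well microplates. Compound stocks in DMSO (≤2%) were diluted in RPMI-1640 to final 100–6.25 µg/mL, and 100 µL inoculum was added (final 200 µL). Controls were a growth well (inoculum with matching DMSO, no compound) and a sterility well (no inoculum). Inhibition was calculated against growth and sterility wells.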
# [15] = system: Nakaseomyces glabratus; experiment: Antimicrobial activity against Candida glabrata C115 isolate at 6.25 ug/ml after 24 hrs; outline: as §4
# [16] = system: Candida tropicalis; experiment: Antimicrobial activity against Candida tropicalis C131 isolate at 100 ug/ml after 24 hrs; outline: as §4
# [17] = system: Candida tropicalis; experiment: Antimicrobial activity against Candida tropicalis C131 isolate at 50 ug/ml after 24 hrs; outline: as §4
# [18] = system: Candida tropicalis; experiment: Antimicrobial activity against Candida tropicalis C131 isolate at 25 ug/ml after 24 hrs; outline: as §4
# [19] = system: Candida tropicalis; experiment: Antimicrobial activity against Candida tropicalis C131 isolate at 12.5 ug/ml after 24 hrs; outline: as §4
# [20] = system: Candida tropicalis; experiment: Antimicrobial activity against Candida tropicalis C131 isolate at 6.25 ug/ml after 24 hrs; outline: as §4
# [21] = system: Candida parapsilosis; experiment: Antimicrobial activity against Candida parapsilosis C124 isolate at 25 ug/ml after 24 hrs; conditions: Lodderomyces parapsilosis; outline: as §4
# [22] = system: Cryptococcus neoformans; experiment: Antimicrobial activity against Cryptococcus neoformans ATCC 32264 at 50 ug/ml after 48 hrs; conditions: ATCC 32264, 48 h; outline: as §4
# [23] = system: Cryptococcus neoformans; experiment: Antimicrobial activity against Cryptococcus neoformans IM 972724 isolate at 50 ug/ml after 48 hrs; outline: as §3
# [24] = system: Cryptococcus neoformans; experiment: Antimicrobial activity against Cryptococcus neoformans IM 972724 isolate at 12.5 ug/ml after 48 hrs; outline: as §3
# [25] = system: Cryptococcus neoformans; experiment: Antimicrobial activity against Cryptococcus neoformans IM 042074 isolate at 100 ug/ml after 48 hrs; outline: as §4
# [26] = system: Cryptococcus neoformans; experiment: Antimicrobial activity against Cryptococcus neoformans IM 042074 isolate at 25 ug/ml after 48 hrs; outline: as §4
# [27] = system: Cryptococcus neoformans; experiment: Antimicrobial activity against Cryptococcus neoformans IM 042074 isolate at 6.25 ug/ml after 48 hrs; outline: as §4
# [28] = system: Cryptococcus neoformans; experiment: Antimicrobial activity against Cryptococcus neoformans IM 983036 isolate at 100 ug/ml after 48 hrs; outline: as §3
# [29] = system: Cryptococcus neoformans; experiment: Antimicrobial activity against Cryptococcus neoformans IM 983036 isolate at 50 ug/ml after 48 hrs; outline: as §3
# [30] = system: Cryptococcus neoformans; experiment: Antimicrobial activity against Cryptococcus neoformans IM 983036 isolate at 25 ug/ml after 48 hrs; outline: as §3
# [31] = system: Cryptococcus neoformans; experiment: Antimicrobial activity against Cryptococcus neoformans IM 983036 isolate at 12.5 ug/ml after 48 hrs; outline: as §3
# [32] = system: Cryptococcus neoformans; experiment: Antimicrobial activity against Cryptococcus neoformans IM 983036 isolate at 6.25 ug/ml after 48 hrs; outline: as §3
# [33] = system: Cryptococcus neoformans; experiment: Antimicrobial activity against Cryptococcus neoformans IM 00319 isolate at 12.5 ug/ml after 48 hrs; outline: as §4
# [34] = system: Cryptococcus neoformans; experiment: Antimicrobial activity against Cryptococcus neoformans IM 00319 isolate at 6.25 ug/ml after 48 hrs; outline: as §4
# [35] = system: Cryptococcus neoformans; experiment: Antimicrobial activity against Cryptococcus neoformans IM 972751 isolate at 100 ug/ml after 48 hrs; outline: as §3
# [36] = system: Cryptococcus neoformans; experiment: Antimicrobial activity against Cryptococcus neoformans IM 972751 isolate at 12.5 ug/ml after 48 hrs; outline: as §3
# [37] = system: Cryptococcus neoformans; experiment: Antimicrobial activity against Cryptococcus neoformans IM 031631 isolate at 50 ug/ml after 48 hrs; outline: as §4
# [38] = system: Cryptococcus neoformans; experiment: Antimicrobial activity against Cryptococcus neoformans IM 031631 isolate at 25 ug/ml after 48 hrs; outline: as §4
# [39] = system: Cryptococcus neoformans; experiment: Antimicrobial activity against Cryptococcus neoformans IM 031631 isolate at 6.25 ug/ml after 48 hrs; outline: as §4
# [40] = system: Cryptococcus neoformans; experiment: Antimicrobial activity against Cryptococcus neoformans ATCC 32264 at 25 ug/ml after 48 hrs; conditions: ATCC 32264, 48 h; outline: as §4
# [41] = system: Cryptococcus neoformans; experiment: Antimicrobial activity against Cryptococcus neoformans IM 983040 isolate at 100 ug/ml after 48 hrs; outline: as §3
# [42] = system: Cryptococcus neoformans; experiment: Antimicrobial activity against Cryptococcus neoformans IM 983040 isolate at 12.5 ug/ml after 48 hrs; outline: as §3
# [43] = system: Candida albicans; experiment: Antifungal activity against Candida albicans ATCC 10231 after 48 hrs by broth microdilution technique; conditions: ATCC 10231, 48 h; outline: as §1
# [44] = system: Saccharomyces cerevisiae; experiment: Antifungal activity against Saccharomyces cerevisiae ATCC 9763 after 48 hrs by broth microdilution technique; conditions: ATCC 9763, 48 h; outline: as §1
smiles,measurement,setting,value
c1ccc2nc(-c3ccncc3)ccc2c1,MIC,[1],50 µg/mL
same,MIC,[2],50 µg/mL
same,inhibition at 50 µg/mL,[3],32%
same,inhibition at 6.25 µg/mL,[4],0%
same,inhibition at 100 µg/mL,[5],80%
same,inhibition at 6.25 µg/mL,[6],0%
same,inhibition at 50 µg/mL,[7],15%
same,inhibition at 6.25 µg/mL,[8],0%
same,inhibition at 6.25 µg/mL,[9],0%
same,inhibition at 100 µg/mL,[10],84%
same,inhibition at 50 µg/mL,[11],84%
same,inhibition at 12.5 µg/mL,[12],2%
same,inhibition at 100 µg/mL,[13],75%
same,inhibition at 50 µg/mL,[14],4%
same,inhibition at 6.25 µg/mL,[15],0%
same,inhibition at 100 µg/mL,[16],100%
same,inhibition at 50 µg/mL,[17],75%
same,inhibition at 25 µg/mL,[18],60%
same,inhibition at 12.5 µg/mL,[19],54%
same,inhibition at 6.25 µg/mL,[20],22%
same,inhibition at 25 µg/mL,[21],0%
same,inhibition at 50 µg/mL,[22],100%
same,inhibition at 50 µg/mL,[23],23%
same,inhibition at 12.5 µg/mL,[24],0%
same,inhibition at 100 µg/mL,[25],92%
same,inhibition at 25 µg/mL,[26],87%
same,inhibition at 6.25 µg/mL,[27],68%
same,inhibition at 100 µg/mL,[28],79%
same,inhibition at 50 µg/mL,[29],69%
same,inhibition at 25 µg/mL,[30],45%
same,inhibition at 12.5 µg/mL,[31],20%
same,inhibition at 6.25 µg/mL,[32],0%
same,inhibition at 12.5 µg/mL,[33],32%
same,inhibition at 6.25 µg/mL,[34],12%
same,inhibition at 100 µg/mL,[35],98%
same,inhibition at 12.5 µg/mL,[36],0%
same,inhibition at 50 µg/mL,[37],75%
same,inhibition at 25 µg/mL,[38],57%
same,inhibition at 6.25 µg/mL,[39],12%
same,inhibition at 25 µg/mL,[40],100%
same,inhibition at 100 µg/mL,[41],45%
same,inhibition at 12.5 µg/mL,[42],0%
same,MIC,[43],100 µg/mL
same,MIC,[44],50 µg/mL
